According to ChEMBL document CHEMBL2034945, “Bioactive quassinoids from the seeds of Brucea javanica” (J Nat Prod, 2012):

How the values were obtained:
Type in all cases: functional, cell-based
SK-OV-3 = assay: Cytotoxicity against human SKOV3 cells by MTT assay
Method in brief: (§1)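 Colorimetric MTT assay on human cancer lines: HCT-8 colon, HepG2 hepatoma, BGC-823 gastric, A549 lung epithelial and SKOV3 ovarian. Paclitaxel was the positive control. IC50 was reported.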

[1] = Antiinflammatory activity in rat polymorphonuclear leukocytes assessed as inhibition of LPS-stimulated nitric oxide production after 20 mins by Griess method
Method in brief: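 Rat polymorphonuclear leukocytes were stimulated with LPS, and nitric oxide in the culture supernatant was measured by Griess reaction. Supernatant or sodium nitrite standard was mixed 1:1 with Griess reagent (0.1% N-(1-naphthyl)ethylenediamine dihydrochloride plus 1% sulfanilamide in 5% phosphoric acid, combined within 1 h of preparation). After 20 min at room temperature, absorbance was read at 540 nm. Dexamethasone was the positive control. IC50 was reported.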

HepG2 = assay: Cytotoxicity against human HepG2 cells by MTT assay; method in brief: as §1
A549 = assay: Cytotoxicity against human A549 cells by MTT assay; method in brief: as §1
BGC-823 = assay: Cytotoxicity against human BGC823 cells by MTT assay; method in brief: as §1
HCT-8 = assay: Cytotoxicity against human HCT8 cells by MTT assay; method in brief: as §1

| IC50 [1] [µM] | SMILES | IC50 (SK-OV-3) [µM] | IC50 (HepG2) [µM] | IC50 (A549) [µM] | IC50 (BGC-823) [µM] | IC50 (HCT-8) [µM] |
| --- | --- | --- | --- | --- | --- | --- |
| – | CC(=O)O[C@H]1C(=O)[C@@]2(C)[C@H]([C@H](OC(=O)c3ccccc3)[C@]3(O)C[C@H](OC(=O)[C@H](O)[C@@H](NC(=O)c4ccccc4)c4ccccc4)C(C)=C1C3(C)C)[C@]1(OC(C)=O)CO[C@@H]1C[C@@H]2O [PACLITAXEL] | < 0.0001 | – | – | – | – |
| 0.0023 | C[C@@H]1C[C@H]2[C@@H]3CCC4=CC(=O)C=C[C@]4(C)[C@@]3(F)[C@@H](O)C[C@]2(C)[C@@]1(O)C(=O)CO [DEXAMETHASONE] | – | – | – | – | – |
| – | CC1=CC(=O)[C@@H](O)[C@]2(C)[C@H]3[C@@H](O)[C@H](O)[C@@]4(CO)OC[C@@]35[C@@H](C[C@@H]12)OC(=O)[C@H](O)[C@]54O [BRUCEINE H] | 0.33 | 2.8 | 9.3 | 2.1 | 1.3 |
| – | COC(=O)[C@@]12OC[C@]34[C@H]([C@@H](O)[C@@H]1O)[C@@]1(C)C[C@H](O)C(=O)[C@@H](C)[C@@H]1C[C@H]3OC(=O)[C@H](OC(=O)C=C(C)C)[C@@H]24 [JAVANICOLIDE H] | 0.23 | > 10 | 0.95 | 0.52 | > 10 |
| – | CC(=O)[C@@H]1C[C@H]2OC(=O)[C@H](OC(=O)C=C(C)C)[C@H]3[C@]4(C(=O)O)OC[C@]23[C@H]([C@@H](O)[C@@H]4O)[C@@]1(C)CC(=O)O [BRUCEANIC ACID F] | > 10 | > 10 | > 10 | > 10 | > 10 |
| – | COC(=O)[C@@]12OC[C@]34[C@H]([C@@H](O)[C@@H]1O)[C@@]1(C)CC(=O)[C@H](O)[C@@H](C)[C@@H]1C[C@H]3OC(=O)[C@H](OC(=O)C=C(C)C)[C@@H]24 [JAVANICOLIDE E] | 1.49 | > 10 | 6.36 | 1.43 | > 10 |
| – | COC(=O)[C@@H](C)[C@@H]1C[C@H]2OC(=O)[C@H](OC(=O)C=C(C)C)[C@H]3[C@]4(C(=O)OC)OC[C@]23[C@H]([C@@H](O)[C@@H]4O)[C@@]1(C)CC(=O)O | > 10 | > 10 | > 10 | > 10 | > 10 |
| 1.9 | COC(=O)[C@@]12OC[C@]34[C@H]([C@@H](O)[C@@H]1O)[C@@]1(C)CC(=O)C(O)=C(C)[C@@H]1C[C@H]3OC(=O)[C@H](OC(C)=O)[C@@H]24 [BRUCEINE B] | 0.12 | 0.81 | 1.3 | 0.81 | 2 |
| – | COC(=O)[C@@]12OC[C@]34[C@H]([C@@H](O)[C@@H]1O)[C@@]1(C)C=C(O[C@@H]5O[C@H](CO)[C@@H](O)[C@H](O)[C@H]5O)C(=O)[C@@H](C)[C@@H]1C[C@H]3OC(=O)[C@H](OC(=O)C=C(C)C)[C@@H]24 [BRUCEOSIDE A] | > 10 | > 10 | > 10 | > 10 | > 10 |
| – | CC1=CC(=O)[C@@H](O)[C@]2(C)[C@H]3[C@@H](O)[C@H](O)[C@]4(C)OC[C@@]35[C@@H](C[C@@H]12)OC(=O)[C@H](O)[C@]54O [BRUCEINE D] | 0.76 | 1.2 | 3.9 | 1.2 | 2 |
| – | COC(=O)[C@]12OC[C@@]34[C@H](C[C@H]5[C@H](C)C(=O)C(O[C@@H]6O[C@H](CO)[C@@H](O)[C@H](O)[C@H]6O)=C[C@]5(C)[C@H]3[C@@H](O)[C@@H]1O)OC(=O)[C@H](OC(=O)/C=C(\C)C(C)C)[C@@H]24 [BRUCEANTINOSIDE A] | > 10 | > 10 | > 10 | > 10 | > 10 |
| – | COC(=O)C[C@]1(C)[C@H]2[C@@H](O)[C@H](O)[C@@]3(C(=O)OC)OC[C@@]24[C@@H](C[C@H]1C(C)=O)OC(=O)[C@H](OC(=O)C=C(C)C)[C@@H]34 [BRUCEANIC ACID E METHYL ESTER] | > 10 | > 10 | > 10 | > 10 | > 10 |
| – | COC(=O)[C@@]12OC[C@]34[C@H]([C@@H](O)[C@@H]1O)[C@@](C)(CC(=O)O)[C@H]([C@@H](C)C(=O)O)C[C@H]3OC(=O)[C@H](OC(=O)C=C(C)C)[C@@H]24 [JAVANIC ACID A] | > 10 | > 10 | > 10 | > 10 | > 10 |
| – | COC(=O)[C@@]12OC[C@@]34[C@@H](CC5=C(C)C(=O)C(O)=C[C@]5(C)[C@H]3[C@@H](O)[C@@H]1O)OC(=O)[C@H](OC(=O)C=C(C)C)[C@@H]24 [DEHYDROBRUSATOL] | 2.5 | 3.3 | 7.3 | 4.8 | > 10 |
| – | COC(=O)[C@@]12OC[C@]34[C@H]([C@@H](O)[C@@H]1O)[C@@](C)(CC(=O)O)[C@H](C(C)=O)C[C@H]3OC(=O)[C@H](OC(=O)C=C(C)C)[C@@H]24 [BRUCEANIC ACID E] | > 10 | > 10 | > 10 | > 10 | > 10 |

| SMILES | IC50 [1] [µM] | IC50 (SK-OV-3) [µM] | IC50 (HepG2) [µM] | IC50 (A549) [µM] | IC50 (BGC-823) [µM] | IC50 (HCT-8) [µM] |
| --- | --- | --- | --- | --- | --- | --- |
| CC1=C[C@H](O)[C@@H](O)[C@]2(C)[C@H]3[C@@H](O)[C@H](O)[C@@]4(C)OC[C@@]35[C@@H](C[C@@H]12)OC(=O)[C@H](O)[C@]54O [BRUCEINE E] | 5 | 2.2 | 2.9 | > 10 | 2.2 | 6.7 |
